Assay results published in ChEMBL document CHEMBL1126924, “R2 C-terminal peptide inhibition of mammalian and yeast ribonucleotide reductase” (J Med Chem, 1993).
Blank lines part the entries; values can stand above or below the compound they belong to. Square brackets hold non-standard residues; d marks the D form. Peptide text beside a SMILES is read from it. aThr = C[C@H](O)[C@H](N)C(=O)O

Assays:
[1] = target: T1, Ribonucleoside-diphosphate reductase RR1 (Homo sapiens, UniProt P23921+P31350+Q7LG56); test: Inhibition of mammalian ribonucleotide reductase; type: protein-complex assay
T1 sequence (P23921 whole entry): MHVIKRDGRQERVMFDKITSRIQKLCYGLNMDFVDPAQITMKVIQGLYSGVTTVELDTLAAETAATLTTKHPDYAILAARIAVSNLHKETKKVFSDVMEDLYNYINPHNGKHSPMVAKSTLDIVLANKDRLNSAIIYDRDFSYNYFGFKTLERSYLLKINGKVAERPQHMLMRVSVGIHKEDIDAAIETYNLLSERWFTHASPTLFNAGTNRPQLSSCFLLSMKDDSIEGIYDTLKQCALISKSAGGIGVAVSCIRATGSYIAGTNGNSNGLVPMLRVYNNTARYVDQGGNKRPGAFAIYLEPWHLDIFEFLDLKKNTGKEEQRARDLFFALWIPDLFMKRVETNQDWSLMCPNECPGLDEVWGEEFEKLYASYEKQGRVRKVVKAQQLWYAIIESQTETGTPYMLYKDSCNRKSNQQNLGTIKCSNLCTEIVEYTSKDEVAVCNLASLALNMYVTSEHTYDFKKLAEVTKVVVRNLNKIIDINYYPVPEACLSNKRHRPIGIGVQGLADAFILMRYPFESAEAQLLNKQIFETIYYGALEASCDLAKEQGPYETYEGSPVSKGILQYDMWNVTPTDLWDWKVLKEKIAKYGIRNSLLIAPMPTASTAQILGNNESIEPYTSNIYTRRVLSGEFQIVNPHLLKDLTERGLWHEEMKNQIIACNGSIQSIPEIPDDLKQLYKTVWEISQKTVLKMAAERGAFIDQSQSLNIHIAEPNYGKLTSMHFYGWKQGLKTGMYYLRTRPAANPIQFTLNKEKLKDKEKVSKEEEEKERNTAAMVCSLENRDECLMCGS
T1 sequence (Q7LG56 whole entry): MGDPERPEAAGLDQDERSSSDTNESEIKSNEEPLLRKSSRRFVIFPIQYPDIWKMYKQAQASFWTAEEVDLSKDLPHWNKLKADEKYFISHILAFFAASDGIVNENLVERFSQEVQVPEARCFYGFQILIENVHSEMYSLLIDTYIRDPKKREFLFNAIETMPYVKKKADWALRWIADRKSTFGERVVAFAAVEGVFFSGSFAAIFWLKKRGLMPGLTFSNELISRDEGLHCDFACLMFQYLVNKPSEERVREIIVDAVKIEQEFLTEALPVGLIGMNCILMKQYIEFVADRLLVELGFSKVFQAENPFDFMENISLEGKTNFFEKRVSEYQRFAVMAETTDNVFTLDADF
T1 sequence (P31350 whole entry): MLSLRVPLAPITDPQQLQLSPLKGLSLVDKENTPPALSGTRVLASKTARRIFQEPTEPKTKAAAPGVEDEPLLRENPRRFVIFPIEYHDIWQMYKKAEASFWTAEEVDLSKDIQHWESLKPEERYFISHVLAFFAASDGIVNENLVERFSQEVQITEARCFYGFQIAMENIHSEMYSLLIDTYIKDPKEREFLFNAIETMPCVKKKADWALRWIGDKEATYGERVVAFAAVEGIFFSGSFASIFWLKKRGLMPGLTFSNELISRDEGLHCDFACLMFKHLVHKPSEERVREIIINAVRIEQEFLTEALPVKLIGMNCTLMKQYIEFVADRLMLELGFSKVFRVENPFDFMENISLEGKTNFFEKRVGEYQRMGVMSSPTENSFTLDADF
How it was run: (§1)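 Calf thymus R1 (1 μg) with cloned mouse R2 (2 μg) expressed in E. coli from pET-M2. CDP reduction was run at 35 °C with DTT as reductant. [³H]dCDP was separated on aminophenylboronate and counted by scintillation.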

[2] = target: T2, Ribonucleoside-diphosphate reductase large subunit (Mus musculus, UniProt P07742); test: Inhibitory activity of compound against mammalian ribonucleotide reductase; Range is 110-230; how it was run: as §1
T2 sequence (P07742 whole entry): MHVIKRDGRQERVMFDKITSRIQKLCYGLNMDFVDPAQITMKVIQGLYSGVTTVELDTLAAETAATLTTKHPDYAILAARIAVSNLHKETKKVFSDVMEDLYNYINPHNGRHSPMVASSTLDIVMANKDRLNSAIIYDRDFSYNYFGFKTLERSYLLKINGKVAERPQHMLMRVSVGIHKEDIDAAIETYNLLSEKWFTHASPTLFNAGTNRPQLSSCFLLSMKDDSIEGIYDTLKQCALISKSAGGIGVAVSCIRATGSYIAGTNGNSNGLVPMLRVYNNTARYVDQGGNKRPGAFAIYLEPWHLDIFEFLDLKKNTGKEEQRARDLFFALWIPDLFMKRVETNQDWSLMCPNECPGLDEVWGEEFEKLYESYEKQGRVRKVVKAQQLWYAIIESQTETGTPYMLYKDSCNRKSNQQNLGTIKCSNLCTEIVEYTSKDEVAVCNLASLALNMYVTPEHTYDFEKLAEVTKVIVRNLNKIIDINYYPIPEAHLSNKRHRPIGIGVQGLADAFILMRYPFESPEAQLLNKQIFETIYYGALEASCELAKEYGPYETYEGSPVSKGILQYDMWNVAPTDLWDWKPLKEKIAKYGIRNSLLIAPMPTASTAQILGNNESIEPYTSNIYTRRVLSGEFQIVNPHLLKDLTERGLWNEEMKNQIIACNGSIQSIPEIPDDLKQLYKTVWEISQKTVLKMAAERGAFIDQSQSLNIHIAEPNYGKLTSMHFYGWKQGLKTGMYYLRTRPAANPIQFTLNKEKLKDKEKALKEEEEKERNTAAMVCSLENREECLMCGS

[3] = target: T2, Ribonucleoside-diphosphate reductase large subunit; test: Inhibitory activity of compound against mammalian ribonucleotide reductase; Range is 364-460; how it was run: as §1
[4] = target: Ribonucleoside-diphosphate reductase RR1 (Homo sapiens) (UniProt P23921+Q7LG56+P31350); test: Relative inhibitory potency against mammalian ribonucleotide reductase; type: protein-complex assay
[5] = target: T2, Ribonucleoside-diphosphate reductase large subunit; test: Inhibitory activity of compound against mammalian ribonucleotide reductase; Range is 35-40; how it was run: as §1
[6] = target: T2, Ribonucleoside-diphosphate reductase large subunit; test: Inhibitory activity of compound against mammalian ribonucleotide reductase; Range is 40-42; how it was run: as §1
[7] = target: T2, Ribonucleoside-diphosphate reductase large subunit; test: Inhibitory activity of compound against mammalian ribonucleotide reductase; Range is 450-620; how it was run: as §1
[8] = target: T2, Ribonucleoside-diphosphate reductase large subunit; test: Inhibitory activity of compound against mammalian ribonucleotide reductase; Range is 32-38; how it was run: as §1
[9] = target: T2, Ribonucleoside-diphosphate reductase large subunit; test: Inhibitory activity of compound against mammalian ribonucleotide reductase; Range is 34-35; how it was run: as §1

Compound: H-FTLDADF-OH
IC50 [1]: > 400 µM

Compound: Ac-FALDADF-OH
RI [4]: 24%
IC50 [5]: 35 µM

Compound: CC(=O)N[C@@H](Cc1ccccc1)C(=O)N[C@H](C(=O)N[C@@H](CC(C)C)C(=O)N[C@@H](CC(=O)O)C(=O)N[C@@H](C)C(=O)N[C@@H](CCC(=O)O)C(=O)N[C@@H](Cc1ccccc1)C(=O)O)[C@@H](C)O
IC50 [7]: 450 µM

Compound: CC(=O)N[C@@H](Cc1ccccc1)C(=O)N[C@H](C(=O)N[C@@H](CC(C)C)C(=O)N[C@@H](CC(=O)O)C(=O)N[C@@H](C)C(=O)N[C@@H](CCC(=O)O)C(=O)N[C@@H](Cc1ccccc1)C(=O)O)[C@H](C)O
RI [4]: 1.7%

Compound: CC(=O)N[C@@H](Cc1ccccc1)C(=O)N[C@H](C(=O)N[C@@H](CC(C)C)C(=O)N[C@@H](CC(=O)O)C(=O)N[C@@H](C)C(=O)N[C@@H](CC(N)=O)C(=O)N[C@@H](Cc1ccccc1)C(=O)O)[C@@H](C)O
IC50 [8]: 32 µM

Compound: CC(=O)N[C@@H](CC(N)=O)C(=O)N[C@@H](CO)C(=O)N[C@@H](Cc1ccccc1)C(=O)N[C@H](C(=O)N[C@@H](CC(C)C)C(=O)N[C@@H](CC(=O)O)C(=O)N[C@@H](C)C(=O)N[C@@H](CC(=O)O)C(=O)N[C@@H](Cc1ccccc1)C(=O)O)[C@H](C)O
RI [4]: 100%

Compound: CC(=O)N[C@@H](Cc1ccccc1)C(=O)N[C@H](C(=O)N[C@@H](CC(C)C)C(=O)N[C@@H](CC(=O)O)C(=O)N[C@@H](C)C(=O)N[C@@H](C)C(=O)N[C@@H](Cc1ccccc1)C(=O)O)[C@@H](C)O
IC50 [9]: 34 µM

Compound: CC(=O)N[C@@H](Cc1ccccc1)C(=O)N[C@H](C(=O)N[C@@H](CC(C)C)C(=O)N[C@@H](CC(=O)O)C(=O)N[C@@H](C)C(=O)N[C@@H](CC(=O)O)C(=O)N[C@@H](Cc1ccccc1)C(=O)N[C@@H](C)C(=O)N[C@@H](C)C(=O)O)[C@H](C)O (Ac-F[aThr]LDADFAA-OH)
RI [4]: 2.1%

Other lines, results leading:

IC50 [2]: 110 µM
Compound: CC(=O)N[C@@H](Cc1ccccc1)C(=O)N[C@H](C(=O)N[C@@H](CC(C)C)C(=O)N[C@@H](CC(=O)O)C(=O)NCC(=O)N[C@@H](CC(=O)O)C(=O)N[C@@H](Cc1ccccc1)C(=O)O)[C@@H](C)O

IC50 [3]: 364 µM
Compound: CC(=O)N[C@@H](Cc1ccccc1)C(=O)N[C@H](C(=O)N[C@@H](CC(C)C)C(=O)N[C@@H](CC(=O)O)C(=O)N[C@@H](Cc1ccccc1)C(=O)O)[C@@H](C)O

IC50 [1]: > 400 µM
Compound: CC(=O)N[C@H](C(=O)N[C@@H](CC(C)C)C(=O)N[C@@H](CC(=O)O)C(=O)N[C@@H](C)C(=O)N[C@@H](CC(=O)O)C(=O)N[C@@H](Cc1ccccc1)C(=O)O)[C@@H](C)O

RI [4]: 25%
IC50 [6]: 40 µM
Compound: Ac-FSLDADF-OH

IC50 [1]: > 400 µM
Compound: Ac-FTLDADL-OH
